# Screening results: PubChem BioAssay, several laboratories
# Rows were chosen to be rich in hits. Some 1.8% of all compounds tested hit in one or more screens of this group.
# PLK1 kinase inh = human PLK1 kinase inhibitors, primary screen, biochemical, TR-FRET | AID 619, 2007 | inhibition, % at 10 µM | recombinant PLK1 kinase, TR-FRET peptide phosphorylation | 97,000 tested, 0.53% active | Serine/threonine-protein kinase PLK1 (Homo sapiens), P53350;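 active means inhibition of 50% or more in the single-concentration screen; inactive means inhibition below 50%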;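 further: 0% = DMSO max control and 100% = H-89 dihydrochloride min control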
# Target sequence (P53350 whole entry, looked up): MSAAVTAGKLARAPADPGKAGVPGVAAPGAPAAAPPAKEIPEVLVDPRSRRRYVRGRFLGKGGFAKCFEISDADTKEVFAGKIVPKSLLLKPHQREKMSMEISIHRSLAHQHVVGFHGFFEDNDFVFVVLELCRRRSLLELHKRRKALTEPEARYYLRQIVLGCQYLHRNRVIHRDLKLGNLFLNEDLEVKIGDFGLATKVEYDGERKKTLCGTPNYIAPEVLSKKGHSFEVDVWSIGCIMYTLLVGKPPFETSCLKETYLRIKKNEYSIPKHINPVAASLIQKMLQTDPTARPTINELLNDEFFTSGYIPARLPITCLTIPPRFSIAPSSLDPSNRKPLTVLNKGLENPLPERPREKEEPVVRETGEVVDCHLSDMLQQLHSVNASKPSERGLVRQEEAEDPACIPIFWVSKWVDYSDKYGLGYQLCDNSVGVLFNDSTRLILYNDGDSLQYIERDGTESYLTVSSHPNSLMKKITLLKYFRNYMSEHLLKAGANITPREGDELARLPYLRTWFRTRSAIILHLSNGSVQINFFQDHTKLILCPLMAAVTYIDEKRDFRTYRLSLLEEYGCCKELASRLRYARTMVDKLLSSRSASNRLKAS
# PTPN22 inh 2 = PTPN22 phosphatase inhibitors, primary screen, biochemical, DiFMUP fluorescence, 2 µM. recombinant LYP catalytic domain. inhibition, % at 2 µM. 96,000 tested, 0.21% active;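 active means inhibition at 2 µM at or above a set limit, the screen mean plus 3 SD, cut at about 24% in these data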;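 further: 0% = DMSO with enzyme and 100% = enzyme fully blocked by orthovanadate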
# PTPN22 act = LYP phosphatase activators, primary screen, biochemical, DiFMUP fluorescence, 2 µM | 96,000 tested, 0.11% active | AID 697, 2007 | recombinant LYP; 0 = plate median, 100 = signal doubled | Tyrosine-protein phosphatase non-receptor type 22 (Homo sapiens), Q9Y2R2 | activation, % at 2 µM;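 active means activation at 2 µM above a set limit, the mean plus 5 SD, cut at about 37% in these data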
# EphB4 antag = EphB4-ephrin-B2 interaction antagonists, primary screen, biochemical, TNYL-RAW peptide probe, fluorescence polarization. AID 720, 2007. EphB4 LBD / TNYL-RAW-Alexa532 peptide. Ephrin type-B receptor 4 (Homo sapiens), P54760. inhibition, % at 7 µM. 97,000 tested, 0.15% active;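 active means inhibition above the screen-wide mean inhibition plus 3 SD, cut at about 15% in these data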;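 further: 0% = DMSO wells and 100% = excess unlabeled TNYL-RAW peptide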
# Rev-RRE block = HIV-1 Rev-RRE binding inhibitors, primary screen, biochemical, FRET, protein-RNA interaction. P05866. Rev peptide-RRE RNA binding. inhibition, % at 8 µM. 97,000 tested, 0.79% active;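 active means inhibition above the screen-wide mean plus 3 SD, cut at about 35% in these data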;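 further: 0% = median DMSO wells and 100% = median Neomycin B control wells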
# Target sequence (P05866 whole entry, looked up): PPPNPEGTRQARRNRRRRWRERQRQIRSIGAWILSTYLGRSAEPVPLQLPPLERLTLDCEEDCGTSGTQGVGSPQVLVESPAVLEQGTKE
#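 Material: labelled RRE RNA duplex and labelled Rev peptide / Buffer or medium: HEPES pH 7.5 salt buffer with EDTA / Compound dosing: single point, 8 µM final nominal compound concentration / Benchmarks: DMSO low control, neomycin B high control / Timing: 5 min preincubation and 15 min binding, 25 °C / Technique: FRET fluorescence readout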
# PLK1 PBD inh = Plk1 polo box domain binding inhibitors, primary screen, biochemical, fluorescence polarization; inhibition, %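 (tested at about 20 µM)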; Serine/threonine-protein kinase PLK1 (Homo sapiens), P53350; AID 693, 2007; Plk1 PBD phosphopeptide binding; 97,000 tested, 0.13% active; in the data active means inhibition above about 34%, passing the limit was not always enough
# The depositor's hits bear a star; / = no result shown; [ ] = remark or other dose.
SMILES,PLK1 kinase inh,PTPN22 inh 2,PTPN22 act,EphB4 antag,Rev-RRE block,PLK1 PBD inh
CCSc1nc2cc(C(=O)OC)ccc2c(=O)n1CC,-9.5,-4.8,1.1,6.8,15.0,-14.8
CCC(=O)Nc1nc2n(n1)C(c1ccc(OC)cc1)C=C(c1ccccc1)N2 (stereo not drawn),-15.0,-14.3,14.6,0.6,44.6*,4.4
COc1ccccc1-n1c(CNC(=O)COc2ccccc2)n[nH]c1=S,-23.1,5.5,-3.5,-3.7,9.5,22.6
Cc1ccc(CNC(=O)c2ccccc2N)cc1,-5.0,59.7*,-58.6,-3.2,2.4,21.7
O=C(Nc1ccccc1Sc1ccccc1)c1ccccc1F,-6.5,7.6,-9.5,16.4*,13.9,3.7
Cc1nnc(SCC(=O)N/N=C/c2cn(-c3ccccc3)nc2-c2ccccc2)n1-c1ccccc1,-10.7,24.9*,-22.1,-0.5,-4.2,-27.9
N#Cc1ncc(C(F)(F)F)cc1Sc1ccc(N)cc1,-15.3,6.8,-5.2,16.1*,15.8,-25.1
O=C(CCC1COc2ccccc2O1)Nc1cccnc1 (stereo not drawn),-13.4,0.7,-1.3,-7.5,-1.1,14.9
CSc1nnc(C)c(/C=C/Nc2ccc(F)cc2)n1,-0.4,8.4,-4.7,4.8,89.3*[fluorescence artefact?],-36.3
COc1cccc(-n2c(SC)nnc2-c2c[nH]c3ccccc23)c1,-10.5,0.1,-3.2,-9.0,9.7,1.9
O=C1/C(=C/c2ccc(N3CCOCC3)o2)SC(=Nc2ccccc2)N1CCc1c[nH]c2ccccc12,-20.4,8.0,-4.1,3.4,136.0*[fluorescence artefact?],-176.8
COc1cccc(C(=O)Nc2ccc(F)c(F)c2F)c1,4.3,-6.9,10.1,2.3,0.6,10.9
O=C(OCc1cccc2ccccc12)c1ccc2c(=O)[nH]c(CN3CCOCC3)nc2c1,-11.6,13.1,-12.8,-3.9,2.8,-0.7
N#CC1=C(SCC(=O)c2cc3ccccc3oc2=O)NC(=O)C(C#N)C12CCCC2 (stereo not drawn),-14.5,5.7,-9.0,-0.3,112.6*[fluorescence artefact?],-8.0
CCCC(=O)Nc1ccc2c(c1)nc(CCNC(=O)c1ccccc1)n2C,-6.8,26.7*,-25.5,0.5,2.3,1.3
O=C(COC(=O)C12CC3CC(CC(C3)C1)C2)NCCc1ccccc1,-14.7,15.3,-16.6,1.7,11.2,-0.6
CCN(CC)C(=O)Cn1cnc2sc(C(=O)Nc3cc(OC)c(OC)c(OC)c3)c(C)c2c1=O,-8.4,2.3,0.1,-4.5,5.2,2.6
Cc1ccc(Cn2c(SCCN3CCCCC3)nc3c2c(=O)n(C)c(=O)n3C)cc1,-19.1,-7.5,6.3,16.3*,12.3,-16.6
CCCCC1(C)OC(=O)C(=Cc2ccc(N(C)C)cc2)C(=O)O1 (stereo not drawn),-11.8,1.8,2.4,0.1,53.8*,-8.7
COCCNC(=O)C(=O)N/N=C/c1ccccc1C(F)(F)F,-10.8,2.4,-1.9,-5.9,3.4,11.9
COc1ccc(C2C=C(c3ccc(Cl)cc3)Nc3nc(NC(C)=O)nn32)cc1 (stereo not drawn),-23.4,-1.1,1.7,-0.4,77.9*,13.3
C=CCSc1nnc(-c2c[nH]c3ccccc23)n1CC,61.4*,/,/,-6.7,0.3,5.1
CCN(CC1COc2ccccc2O1)C(=S)Nc1ccccc1 (stereo not drawn),-19.4,9.6,-6.3,-2.5,-1.3,-20.9
COC(=O)c1ccc(C)c(NS(=O)(=O)c2ccc(OC)cc2)c1,-15.0,2.4,-0.3,4.3,2.0,-3.2
C=CCNC(=O)C1CC(=O)N(c2ccc(C)cc2)C1 (stereo not drawn),59.2*,/,/,-0.6,5.9,-18.5
SMILES,PLK1 kinase inh,PTPN22 inh 2,PTPN22 act,EphB4 antag,Rev-RRE block,PLK1 PBD inh
COC(=O)C1=C(N)Oc2cc(C)n(CC3CCCO3)c(=O)c2C1c1ccccc1OC (stereo not drawn),-11.0,11.1,-11.1,-10.6,3.1,-8.5
Cc1cc(C2C(C#N)=C(N)OC3=C2C(=O)CCC3)c(C)s1 (stereo not drawn),-6.5,-6.1,3.3,-6.3,2.8,-30.9
N#Cc1c(Sc2ncc(C(F)(F)F)cc2Cl)nsc1C/C=N\OCc1ccccc1Br,2.5,4.0,-4.5,0.8,69.2*,-0.4
N#CC1=C(N)Oc2n[nH]c(-c3cccs3)c2C1c1ccsc1 (stereo not drawn),2.9,1.7,-1.6,7.6,6.8,-10.1
N#CC1=C(N)Oc2n[nH]c(-c3cccs3)c2C1c1ccco1 (stereo not drawn),0.4,-27.8,26.3,-3.7,60.0*,-25.4
CCc1ccccc1N1CC23C=CC(O2)C(C(=O)OC)C3C1=O (stereo not drawn),57.3*,/,/,5.1,12.1,10.3
CCC(C)n1c(NC(=O)c2ccccc2)c(C#N)c2nc3ccccc3nc21 (stereo not drawn),-12.2,2.4,2.9,-9.7,75.7*,-8.1
COCCn1c(SCC(=O)Nc2sccc2C(N)=O)nc2cc(Cl)ccc2c1=O,10.2,6.7,-3.5,2.9,17.8,-11.3
COc1ccc(N=Cc2sc3ccccc3c2Cl)cc1,-14.9,-3.3,6.0,2.0,15.5,11.4
CCOc1cc(-c2cc(-c3ccc(N)cc3)nc(N)c2C#N)ccc1O,-2.1,5.8,-5.2,3.8,8.4,33.6
O=C1CCNc2cc3ccccc3cc21,-2.1,-4.0,3.9,-3.1,44.5*,-3.2
CCc1nn(-c2ccccc2)c2c1-c1cc(OC)c(OC)cc1C1(N2)C(=O)Nc2ccccc21 (stereo not drawn),-9.4,7.6,-6.1,-0.1,-2.6,-30.4
O=C(Nc1nccs1)c1cccc(N2C(=O)c3cccc4c([N+](=O)[O-])ccc(c34)C2=O)c1,-12.6,3.8,-2.0,1.4,50.8*,-11.2
Cc1c(Cl)c(-c2n[nH]c(=S)n2-c2ccc(F)cc2)nn1C,-14.1,8.4,-3.4,-1.9,0.7,-3.7
Oc1ccc(N2CCN(C(=S)NCCc3ccccc3)CC2)cc1,-4.6,11.9,-8.3,-2.1,-6.5,-11.2
CCOC(=O)N1CCN(S(=O)(=O)c2ccc3c(c2)oc(=O)n3C)CC1,-8.2,-7.2,3.9,3.4,40.7*,-12.6
COc1cccc(C(=O)Nc2nc3c(s2)CN(C)CC3)c1,0.7,7.9,-6.3,5.5,5.0,-23.9
CCC(C(=O)NC1CCCC1)N(Cc1ccc2c(c1)OCO2)C(=O)c1snc(C(N)=O)c1N (stereo not drawn),-9.5,-2.3,0.8,-0.1,6.4,5.4
CCc1ccc2nc(NC(=O)c3ccc4c(=O)[nH]c(CN5CCOCC5)nc4c3)sc2c1,-9.1,28.4*,-28.1,-1.9,9.1,-5.5
Cc1cc(C)c(S(=O)(=O)NCc2cn3c(C)csc3n2)cc1C,-18.5,-7.4,6.7,19.4*,9.8,-0.9
